Test results as given in ChEMBL document CHEMBL1142736, “Synthesis of novel diarylpyrimidine analogues and their antiviral activity against human immunodeficiency virus type 1” (J Med Chem, 2005).

Tests used:
[1] = tested on: Human immunodeficiency virus 1; experiment: Effective concentration for the inhibition of wild type human immunodeficiency virus type 1 LAI strain; type: functional, organism-based
[2] = tested on: Human immunodeficiency virus 1; experiment: Effective concentration against human immunodeficiency virus type 1 mutated at 227C; type: functional, organism-based
[3] = tested on: Human immunodeficiency virus 1; experiment: Effective concentration against human immunodeficiency virus type 1 mutated at 227L+106A; type: functional, organism-based
[4] = tested on: Human immunodeficiency virus 1; experiment: Effective concentration against human immunodeficiency virus type 1 mutated at 188L; type: functional, organism-based
[5] = Cytotoxic concentration against wild type human immunodeficiency virus type 1 […] strain; conditions: Human immunodeficiency virus 1
How it was run: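 MT-4 cells, 30,000 cells/well, were mock-infected (virus at 200-250 CCID50/well for the infected wells) and exposed to a range of compound concentrations. Plates were held at 37 °C with 5% CO2.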

[6] = tested on: Human immunodeficiency virus 1; experiment: Effective concentration against human immunodeficiency virus type 1 mutated at 103N; type: functional, organism-based
[7] = tested on: Human immunodeficiency virus 1; experiment: Ratio of CC50 and EC50 against wild type human immunodeficiency virus type 1 LAI strain; type: functional
[8] = tested on: Human immunodeficiency virus 1; experiment: Effective concentration against human immunodeficiency virus type 1 mutated at 100I+103N; type: functional, organism-based
[9] = tested on: Human immunodeficiency virus 1; experiment: Effective concentration against human immunodeficiency virus type 1 mutated at 100I; type: functional, organism-based
[10] = tested on: Human immunodeficiency virus 1; experiment: Effective concentration against human immunodeficiency virus type 1 mutated at 181C; type: functional, organism-based
[11] = tested on: Human immunodeficiency virus 1; experiment: Effective concentration against human immunodeficiency virus type 1 mutated at 103N+181C; type: functional, organism-based
[12] = tested on: Human immunodeficiency virus 1; experiment: Effective concentration against human immunodeficiency virus type 1 mutated at 103N+181C; ND:Not determined; type: functional, organism-based

| Compound | EC50 [1] [nM] | EC50 [2] [nM] | EC50 [3] [nM] | EC50 [4] [nM] | CC50 [5] [nM] | EC50 [6] [nM] | Selectivity index [7] | EC50 [8] [nM] | EC50 [9] [nM] | EC50 [10] [nM] | EC50 [11] [nM] | EC50 [12] [nM] |
| --- | --- | --- | --- | --- | --- | --- | --- | --- | --- | --- | --- | --- |
| Cc1cc(/C(Cl)=C/C#N)cc(C)c1Nc1ccnc(Nc2ccc(C#N)cc2)n1 | 4 | 31.6 | 7.95 | 7.95 | 30000 | 2 | 7500 | 31.6 | 2.51 | 6.31 | 6.31 |  |
| Cc1cc(/C=C\C#N)cc(C)c1Nc1ccnc(Nc2ccc(C#N)cc2)n1 | 0.6 | 4 | 4 | 31 | 30000 | 1.6 |  | 794 | 6.3 | 5 | 39.8 |  |
| C/C(C#N)=C/c1cc(C)c(Nc2ccnc(Nc3ccc(C#N)cc3)n2)c(C)c1 | 0.8 | 5 | 5 | 31.6 | 3000 | 1 | 3750 | > 10000 | 31.6 | 4 | 20 |  |
| Cc1cc(-c2ccc(C#N)o2)cc(C)c1Nc1ccnc(Nc2ccc(C#N)cc2)n1 | 4 | 31.6 | 31.6 | 31.6 | 10000 | 7.95 | 3162 | 500 | 31.6 | 40 |  |  |
| Cc1cc(/C=C/C#N)cc(C)c1Nc1ccnc(Nc2ccc(C#N)cc2)n1 [RILPIVIRINE] |  | 2 | 1 | 2 | 30000 | 0.3 |  | 7.95 | 0.4 | 1.26 | 1 |  |
| Cc1cc(/C=C(/C#N)CC#N)cc(C)c1Nc1ccnc(Nc2ccc(C#N)cc2)n1 | 0.4 | 12.5 | 25.1 | 31.6 | 2000 | 6.31 | 5012 |  | 31.6 | 6.31 |  |  |
| Cc1cc(CCC#N)cc(C)c1Nc1ccnc(Nc2ccc(C#N)cc2)n1 | 0.63 | 4 | 4 | 20 | 3000 | 0.4 | 4782 | 31.6 | 7.95 | 12.5 | 2.51 |  |
| C/C(C#N)=C\c1cc(C)c(Nc2ccnc(Nc3ccc(C#N)cc3)n2)c(C)c1 | 0.8 | 2.51 | 4 | 3.16 | 20000 | 0.6 | 25000 | 7.95 | 0.6 | 1.6 | 2 |  |
| Cc1cc(CC#N)cc(C)c1Nc1ccnc(Nc2ccc(C#N)cc2)n1 | 0.8 | 10 | 125 | 25.1 | 10000 | 7.95 | 12589 |  | 40 | 25.1 |  |  |
| Cc1cc(COCCC#N)cc(C)c1Nc1ccnc(Nc2ccc(C#N)cc2)n1 | 0.63 | 10 | 125 | 40 | 10000 | 3.16 | 15873 |  | 25.1 | 31.6 |  |  |
| Cc1cc(/C=C/CC#N)cc(C)c1Nc1ccnc(Nc2ccc(C#N)cc2)n1 | 1 | 40 | 50 | 20 | 10000 | 2.51 | 10000 | 251 | 40 | 31.6 | 1 |  |
| O=C1Nc2ccc(Cl)cc2[C@@](C#CC2CC2)(C(F)(F)F)O1 [EFAVIRENZ] |  | 160 |  | 160 | 10000 | 40 |  | > 10000 | 40 | 2 | 40 |  |
| Cc1ccnc2c1NC(=O)c1cccnc1N2C1CC1 [NEVIRAPINE] | 39.8 |  |  | > 10000 | 20000 | 6310 | >500 |  | 316 | 10000 | > 10000 |  |
| Cc1cc(C#N)cc(C)c1Nc1ccnc(Nc2ccc(C#N)cc2)n1 | 0.4 | 100 | 12.6 | 7.9 | 5000 | 2 | 12500 | 1000 | 31 | 6.3 | 31 |  |
| C/C(=C\C#N)c1cc(C)c(Nc2ccnc(Nc3ccc(C#N)cc3)n2)c(C)c1 | 1 | 5 | 5 | 4 | 30000 | 1 | 30000 | 2.51 | 0.8 | 2.51 | 2.51 |  |
| Cc1cc(CC(C)C#N)cc(C)c1Nc1ccnc(Nc2ccc(C#N)cc2)n1 (stereo not drawn) | 0.63 | 6.31 | 3.16 | 50 | 1000 | 0.63 | 1578 | 12.5 | 1 | 2 | 5 |  |
| CC(C)Nc1cccnc1N1CCN(C(=O)c2cc3cc(NS(C)(=O)=O)ccc3[nH]2)CC1 [DELAVIRDINE] | 63.1 |  |  | 1260 | > 20000 | 2510 | >300 |  | 2510 | 2000 |  | 20000 |
